Key:
[1] = target: T1, Isocitrate dehydrogenase [NADP] cytoplasmic (Homo sapiens, UniProt O75874, R132C); assay: (§1) Inhibition of recombinant human C-terminal His8-tagged IDH1 R132C mutant expressed in Escherichia coli BL21 assessed as reduction in NADPH consumption using alpha-ketoglutarate as substrate preincubated for 60 mins followed by substrate addition and measured for 60 mins in presence of NADPH by diaphorase/resazurin-based fluorescence assay
[2] = target: Isocitrate dehydrogenase [NADP] cytoplasmic (Homo sapiens, UniProt O75874, R132H); assay: as §1, with “R132H” for “R132C”, “addition” for “addition and”, “diaphorase/resazurin-based” for “diaphorase/resazurin-based fluorescence”
[3] = Clearance in ICR mouse at 1 mg/kg, iv measured upto 24 hrs by LCMS analysis; type: ADME, organism-based; settings: in vivo
How it was run: (§2)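 Male ICR mice (6-8 weeks, 20-25 g), nine animals, dosed 1 mg/kg by slow intravenous injection or 5 mg/kg orally. Blood sampled into EDTA at 5 min (iv only), 15 min, 30 min, 1, 2, 4, 8 and 24 h. Plasma stored at -20 °C, prepared by acetonitrile protein precipitation with dexamethasone internal standard, and analysed for parent compound. Values are means of three replicates.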

[4] = Volume of distribution at steady state in ICR mouse at 1 mg/kg, iv measured upto 24 hrs by LCMS analysis; type: ADME, organism-based; settings: in vivo, read-out: Vdss; how it was run: as §2
[5] = Half life in ICR mouse at 1 mg/kg, iv measured upto 24 hrs by LCMS analysis; type: ADME, organism-based; settings: in vivo; how it was run: as §2
[6] = AUC in ICR mouse at 1 mg/kg, iv measured upto 24 hrs by LCMS analysis; type: ADME, organism-based; set-up: time < 24 hr, dose 1 mg/kg, route intravenous; settings: in vivo; how it was run: as §2
[7] = Cmax in ICR mouse at 5 mg/kg, po measured upto 24 hrs by LCMS analysis; type: ADME, organism-based; set-up: dose 5 mg/kg, route oral; settings: in vivo; how it was run: as §2
[8] = Half life in ICR mouse at 5 mg/kg, po measured upto 24 hrs by LCMS analysis; type: ADME, organism-based; settings: in vivo; how it was run: as §2
[9] = AUC in ICR mouse at 5 mg/kg, po measured upto 24 hrs by LCMS analysis; type: ADME, organism-based; set-up: dose 5 mg/kg, time < 24 hr, route oral; settings: in vivo; how it was run: as §2
[10] = Oral bioavailability in ICR mouse at 5 mg/kg measured upto 24 hrs by LCMS analysis; type: ADME, organism-based; settings: in vivo; for F: 24 h; for bioavailability: ICR; how it was run: as §2
[11] = target: Isocitrate dehydrogenase [NADP] cytoplasmic (Homo sapiens, UniProt O75874); assay: as §1, with “of wild type” for “of”, “IDH1” for “IDH1 R132C mutant”, “in NADP” for “in NADPH”, “using DL-isocitrate” for “using alpha-ketoglutarate”, “of NADP” for “of NADPH”
[12] = target: T1, Isocitrate dehydrogenase [NADP] cytoplasmic; assay: Inhibition of IDH1 R132C mutant in human HT1080 cells assessed as reduction in 2-HG production incubated with compound for 48 hrs by D2HG assay kit based fluorescence assay; type: cell-based
[13] = Drug uptake in plasma of athymic BALB/c nude mouse xenografted with human HT1080 cells at 50 mg/kg, po administered as a single dose via gavage measured upto 24 hrs post dosing by LC-MS/MS analysis; type: ADME, organism-based; settings: in vivo
How it was run: (§3)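 Female athymic nude mice carrying subcutaneous right-flank HT1080 xenografts (5 × 10^6 cells in PBS/Matrigel 1:1). Compound given by oral gavage as a suspension in 0.5% MC + 0.5% Tween 80 in water, 10 ml/kg. Blood taken by orbital sinus bleed; brain and tumour collected at 2, 6, 12 and 24 h, homogenized in PBS. Samples acetonitrile-precipitated with dexamethasone internal standard and measured by LC/MS/MS.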

[14] = Drug uptake in brain of athymic BALB/c nude mouse xenografted with human HT1080 cells at 50 mg/kg, po administered as a single dose via gavage measured upto 24 hrs post dosing by LC-MS/MS analysis; type: ADME, organism-based; settings: in vivo; how it was run: as §3
[15] = Drug uptake in tumor of athymic BALB/c nude mouse xenografted with human HT1080 cells at 50 mg/kg, po administered as a single dose via gavage measured upto 24 hrs post dosing by LC-MS/MS analysis; type: ADME, organism-based, Neoplasm; settings: in vivo; how it was run: as §3

T1 sequence (O75874 2-414 R132C limits assumed): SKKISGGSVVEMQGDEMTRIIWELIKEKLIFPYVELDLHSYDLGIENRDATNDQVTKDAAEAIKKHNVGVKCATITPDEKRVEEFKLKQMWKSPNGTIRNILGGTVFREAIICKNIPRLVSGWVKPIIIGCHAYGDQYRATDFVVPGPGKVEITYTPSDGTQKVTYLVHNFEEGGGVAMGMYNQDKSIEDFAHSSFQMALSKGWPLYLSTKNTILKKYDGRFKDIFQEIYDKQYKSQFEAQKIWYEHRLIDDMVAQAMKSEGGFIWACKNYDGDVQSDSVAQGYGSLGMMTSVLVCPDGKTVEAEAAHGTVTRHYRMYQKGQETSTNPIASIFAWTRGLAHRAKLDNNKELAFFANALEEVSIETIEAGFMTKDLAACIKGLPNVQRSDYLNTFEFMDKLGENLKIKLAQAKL
Isocitrate dehydrogenase [NADP] cytoplasmic (Homo sapiens, UniProt O75874, R132H), sequence (O75874 2-414 R132H limits assumed): as the sequence (O75874 2-414 R132C limits assumed) above, with C131H counted along it
Isocitrate dehydrogenase [NADP] cytoplasmic (Homo sapiens, UniProt O75874), sequence (O75874 whole entry): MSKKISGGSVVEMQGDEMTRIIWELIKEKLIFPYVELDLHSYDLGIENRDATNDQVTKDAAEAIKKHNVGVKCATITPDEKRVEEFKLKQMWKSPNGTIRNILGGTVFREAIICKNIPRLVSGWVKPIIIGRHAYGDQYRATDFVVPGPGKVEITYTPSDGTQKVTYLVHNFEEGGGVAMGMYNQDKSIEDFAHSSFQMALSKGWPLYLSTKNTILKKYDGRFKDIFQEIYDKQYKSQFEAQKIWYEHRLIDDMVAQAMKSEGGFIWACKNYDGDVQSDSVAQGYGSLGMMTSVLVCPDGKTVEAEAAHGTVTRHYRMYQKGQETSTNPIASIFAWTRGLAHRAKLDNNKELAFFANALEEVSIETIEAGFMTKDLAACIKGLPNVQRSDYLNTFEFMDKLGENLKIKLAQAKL

## CC1Cc2c([C@H](C)Nc3nccc(N4C(=O)OC[C@@H]4[C@H](C)F)n3)ncn2-c2ccc(C(F)(F)F)cc21 (stereo not given in full)
[1]
  IC50: 93.5 nM
[2]
  IC50: 128 nM

## C[C@H](Nc1ncc(F)c(N2C(=O)OC[C@@H]2[C@H](C)F)n1)c1ncn2c1CCc1cc(C(F)(F)F)ccc1-2
[1]
  IC50: 17 nM
[2]
  IC50: 2.1 nM
[3]
  clearance: 21 mL/min/kg
[4]
  Vd: 2.1 L/kg
[5]
  half-life: 84 min
[6]
  AUC at 24 h: 1.52 µM·h
[7]
  Cmax: 1700 nM
[8]
  half-life: 150 min
[9]
  AUC at 24 h: 12.7 µM·h
[10]
  F: 165%

## C[C@H](Nc1nccc(N2C(=O)OC[C@@H]2[C@H](C)F)n1)c1ncn2c1COc1cc(C(F)(F)F)ccc1-2
[11]
  IC50: 2840 nM
[1]
  IC50: 9.4 nM
[2]
  IC50: 2.7 nM
[12]
  IC50: 12 nM
[3]
  clearance: 30 mL/min/kg
[4]
  Vd: 5.2 L/kg
[5]
  half-life: 126 min
[6]
  AUC at 24 h: 1.02 µM·h
[7]
  Cmax: 1120 nM
[8]
  half-life: 150 min
[9]
  AUC at 24 h: 8.46 µM·h
[10]
  F: 152%

## CC(C)[C@H]1C(C)OC(=O)N1c1ccnc(N[C@@H](C)c2ncn3c2CCc2cc(C(F)(F)F)ccc2-3)n1 (stereo not given in full)
[1]
  IC50: 15 nM
[2]
  IC50: 42 nM

## C[C@H](Nc1nccc(N2C(=O)OC[C@@H]2[C@H](C)F)n1)c1ncn2c1CCCc1cc(C(F)(F)F)ccc1-2
[1]
  IC50: 43.5 nM
[2]
  IC50: 44.3 nM

## C[C@H](Nc1nccc(N2C(=O)OC[C@@H]2[C@H](C)F)n1)c1ncn2c1COc1cc(C#N)ccc1-2
[1]
  IC50: 394 nM
[2]
  IC50: 478 nM

## C[C@H](Nc1nccc(N2C(=O)OC[C@@H]2[C@H](C)F)n1)c1ncn2c1CCc1cc(Cl)ccc1-2
[1]
  IC50: 15.3 nM
[2]
  IC50: 2.3 nM
[12]
  IC50: 53.7 nM
[3]
  clearance: 50 mL/min/kg
[4]
  Vd: 4.3 L/kg
[5]
  half-life: 102 min
[6]
  AUC at 24 h: 0.717 µM·h
[7]
  Cmax: 932 nM
[8]
  half-life: 204 min
[9]
  AUC at 24 h: 4.02 µM·h
[10]
  bioavailability: 117%

## C[C@H](Nc1nccc(N2C(=O)OC[C@@H]2[C@H](C)F)n1)c1ncn2c1COc1cc(C3CC3)ccc1-2
[1]
  IC50: 24.8 nM
[2]
  IC50: 33.4 nM

## C[C@H](Nc1nccc(N2CC3(CC3)OC2=O)n1)c1ncn2c1CCc1cc(C(F)(F)F)ccc1-2
[1]
  IC50: 5860 nM
[2]
  IC50: > 10000 nM

## C[C@H](Nc1nc(Cl)cc(N2C(=O)OC[C@@H]2[C@H](C)F)n1)c1ncn2c1CCc1cc(C(F)(F)F)ccc1-2
[1]
  IC50: 23.6 nM
[2]
  IC50: 2.12 nM

## N#Cc1ccnc(N2C(=O)CC[C@H]2C(=O)N(c2cncc(F)c2)[C@H](C(=O)NC2CC(F)(F)C2)c2ccccc2Cl)c1 [IVOSIDENIB]
[3]
  clearance: 9 mL/min/kg
[4]
  Vd: 1.5 L/kg
[5]
  half-life: 150 min
[6]
  AUC at 24 h: 2.97 µM·h
[7]
  Cmax: 2260 nM
[8]
  half-life: 210 min
[9]
  AUC at 24 h: 11.2 µM·h
[10]
  bioavailability: 80%
[13]
  Drug uptake: Active
[14]
  Drug uptake: Active
[15]
  Drug uptake: Active

## CC1Cc2cc(C(F)(F)F)ccc2-n2cnc([C@H](C)Nc3nccc(N4C(=O)OC[C@@H]4[C@H](C)F)n3)c21 (stereo not given in full)
[1]
  IC50: 119 nM
[2]
  IC50: 120 nM

— ChEMBL document CHEMBL4406857, “Discovery of new small molecule inhibitors targeting isocitrate dehydrogenase 1 (IDH1) with blood-brain barrier penetration” (Eur J Med Chem, 2019)
